Values after ≈ are worked out from the molar mass of the structure shown. Active and inactive are the calls of the source. The calls are words filed in the database; no cut-off is given here.
Columns and labels:
[1] = system: Nakaseomyces glabratus; experiment: Antifungal activity against Candida glabrata isolate 21230 with silent mutations in ERG4, ERG5 genes and nonsense mutation in ERG6 gene by disk diffusion method; type: functional
[2] = system: Nakaseomyces glabratus; experiment: Antifungal activity against wild-type Candida glabrata isolate 21231 by disk diffusion method; type: functional
[3] = system: Nakaseomyces glabratus; experiment: Antifungal activity against wild-type Candida glabrata isolate 21231 by Etest method; type: functional
[4] = system: Nakaseomyces glabratus; experiment: Antifungal activity against Candida glabrata isolate 21230 with silent mutation in ERG4, ERG5 genes and nonsense mutation in ERG6 gene by Etest method; type: functional
[5] = system: Nakaseomyces glabratus; experiment: Antifungal activity against Candida glabrata isolate 21230C by disk diffusion method; type: functional
Method in brief: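 The strain is the ura3 derivative of clinical isolate 21230 complemented with a centromeric plasmid carrying wild-type ERG6, tested as for the parent isolate. Isolates were maintained on YEPD agar.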

[6] = system: Nakaseomyces glabratus; experiment: Antifungal activity against Candida glabrata isolate 21230 at 2 mM; type: functional, organism-based
Method in brief: (§1)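 Compound incorporated at 2 mM into YEPD agar. Cell suspensions at 10^7 down to 10^3 cells per ml were spotted at 10 µl each, dried and incubated 48 h at 37°C. Growth was compared with spots on YEPD agar without inhibitor.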

[7] = system: Nakaseomyces glabratus; experiment: Antifungal activity against Candida glabrata isolate 21229 with missense mutation in ERG6 gene at 2 mM; type: functional, organism-based; method in brief: as §1

| Molecule | inhibition zone (IZ) [1] [mm] | inhibition zone (IZ) [2] [mm] | MIC [3] [µg/mL] | MIC [4] [µg/mL] | inhibition zone (IZ) [5] [mm] | Activity [6] | Activity [7] |
| --- | --- | --- | --- | --- | --- | --- | --- |
| CC(=O)N1CCN(c2ccc(OCC3COC(Cn4ccnc4)(c4ccc(Cl)cc4Cl)O3)cc2)CC1 (stereo not drawn) [KETOCONAZOLE] | 43 | 33 | 0.19 (≈ 0.358 µM) | 0.064 (≈ 0.12 µM) |  |  |  |
| Clc1ccc(COC(Cn2ccnc2)c2ccc(Cl)cc2Cl)c(Cl)c1 (stereo not drawn) [MICONAZOLE] | 29 | 21 |  |  |  |  |  |
| NYSTATIN | 19 | 31 |  |  |  |  |  |
| C[C@@H]1[C@H](O)[C@@H](C)/C=C/C=C/C=C/C=C/C=C/C=C/C=C/[C@H](O[C@@H]2O[C@H](C)[C@@H](O)[C@H](N)[C@@H]2O)C[C@@H]2O[C@](O)(C[C@@H](O)C[C@@H](O)[C@H](O)CC[C@@H](O)C[C@@H](O)CC(=O)O[C@H]1C)C[C@H](O)[C@H]2C(=O)O [AMPHOTERICIN B] | 13 | 27 | 0.047 (≈ 0.0509 µM) | 0.125 (≈ 0.135 µM) | 29 |  |  |
| Clc1ccc(COC(Cn2ccnc2)c2ccc(Cl)cc2Cl)cc1 (stereo not drawn) [ECONAZOLE] | 35 | 25 |  |  |  |  |  |
| OC(Cn1cncn1)(Cn1cncn1)c1ccc(F)cc1F [FLUCONAZOLE] | 29 | 21 | 6 (≈ 19.6 µM) | 1 (≈ 3.27 µM) |  |  |  |
| C[C@@H](c1ncncc1F)[C@](O)(Cn1cncn1)c1ccc(F)cc1F [VORICONAZOLE] | 39 | 30 |  |  |  |  |  |
| Cn1c(=O)c2c(ncn2C)n(C)c1=O |  |  |  |  |  | Active | Active |
